# Test results from ChEMBL document CHEMBL1800061 (J Med Chem, 2010).
# Active and inactive are the calls of the source. No cut-off for these calls is given here.
# Tests used:
# [1] = molecular target: CDK6/cyclin D1 (Homo sapiens, UniProt Q00534); test: Inhibition of CDK6/cyclinD1 assessed as amount of ATP […] by luciferase activity based PKLight assay; type: protein-complex assay
# Outline: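 Purified recombinant CDK4/cycD1, CDK6/CycD1, CDK7/CycH/MAT1 or CDK9/CycT run with the supplier's substrate peptides under the manufacturer's protocol. Inhibition was read as ATP left at the end of the reaction, measured by luciferase luminescence (PKLight).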
# [2] = molecular target: Mitogen-activated protein kinase 15 (Homo sapiens) (UniProt Q8TD08); test: Inhibition of ERK8 assessed as residual enzyme activity at 10 uM
# [3] = molecular target: Mitogen-activated protein kinase 3 (Homo sapiens, UniProt P27361); test: Inhibition of ERK1
# [4] = Bioavailability in mouse at 10 mg/kg, ip; type: ADME, organism-based; details: in vivo
# Outline: (§1)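 Mice given 10 mg/kg by the ip, iv or oral route. Plasma levels were measured at 8 time points, with 3 animals per route for po and iv. Parameters came from a noncompartmental model. AUCINF was extrapolated to infinity, and bioavailability was calculated from AUCINF. The terminal slope used 3 points.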
# [5] = molecular target: Ribosomal protein S6 kinase alpha-5 (Homo sapiens) (UniProt O75582); test: Inhibition of MSK1 assessed as residual enzyme activity at 10 uM
# [6] = test system: Mus musculus; test: Inhibition of cyclin-dependent kinase substrate […] phosphorylation in nude BALB/c mouse PBMC at 50 mg/kg, po measured after 6 hrs by immunostaining and flow cytometric analysis; type: functional, organism-based; set-up: dose 50 mg/kg
# Outline: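 Female nu/nu-BALB/c athymic nude mice (7 weeks old) given a single oral gavage dose in 28% PEG300/5% dimethylacetamide/10% HPB cyclodextrin in water. PBMC were isolated from cardiac blood after red-cell lysis, then fixed, permeabilized and stained with primary antibodies (1:100, 1 h, RT) and an Alexa Fluor 488 secondary (1:200, 1 h). Read-out was flow cytometry; n=4 (n=3 at 100 mg/kg).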
# [7] = molecular target: Cyclin-T1/Cyclin-dependent-like kinase 5 (Homo sapiens, UniProt O60563+Q00535); test: Inhibition of CDK5/cyclinT assessed as amount of ATP released by luciferase activity based PKLight assay; type: protein-complex assay
# [8] = test system: Mus musculus; test: Inhibition of cyclin-dependent kinase substrate […] phosphorylation at Ser2 in nude BALB/c mouse PBMC at 25 mg/kg, po measured after 6 hrs by immunostaining and flow cytometric analysis; type: functional
# Outline: (§2)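 Seven-week-old female nu/nu-BALB/c nude mice got a single oral gavage (vehicle 28% PEG300/5% dimethylacetamide/10% HPB cyclodextrin in water). Blood was taken by cardiac puncture at 6 h or 24 h, red cells were lysed, and PBMC were fixed and permeabilized. Cells were stained with Rb, Rb pThr821, PolII or PolII pSer2 antibodies plus an Alexa488 secondary, then read by flow cytometry; n=4 (n=3 at 100 mg/kg).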
# [9] = molecular target: Mitogen-activated protein kinase 14 (Homo sapiens) (UniProt Q16539); test: Inhibition of p38alpha MAPK assessed as residual enzyme activity at 10 uM
# [10] = molecular target: Cyclin-dependent kinase 9 (Homo sapiens) (UniProt P50750); test: Inhibition of CDK9-mediated phosphorylation of RNA pol3 in human HCT116 cells after 4 hrs by immunoblotting analysis; type: cell-based; details: HCT-116
# Outline: (§3)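 HCT116 colon cancer cells were kept in DMEM with 10% FCS. Cells (8×10^5) were plated, dosed 24 h later, and exposed for 4 or 24 h. Whole-cell lysates were made in RIPA buffer with phosphatase and protease inhibitor cocktails and normalised by BCA protein assay. They were immunoblotted for phospho-sites, total proteins and cyclins.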
# [11] = test system: MDA-MB-231; test: Antiproliferative activity against human MDA-MB-231 cells after 72 hrs by sulforhodamine B assay; type: functional; details: MDA-MB-231, 72 h
# Outline: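 Cell lines were grown in DMEM with 10% FCS and treated with increasing concentrations for 72 h. Growth was read by sulforhodamine B staining and GI50 was derived. Values are means of at least three replicates with SD.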
# [12] = molecular target: Serine/threonine-protein kinase pim-3 (Homo sapiens) (UniProt Q86V86); test: Inhibition of PIM3 assessed as residual enzyme activity at 10 uM
# [13] = molecular target: Mitogen-activated protein kinase 15 (Homo sapiens, UniProt Q8TD08); test: Inhibition of ERK8
# [14] = molecular target: G2/mitotic-specific cyclin-B1 (Homo sapiens) (UniProt P14635); test: Inhibition of cyclin B-mediated phosphorylation of RB protein in human HCT116 cells after 4 hrs by immunoblotting analysis; type: cell-based; details: HCT-116; outline: as §3
# [15] = test system: Mus musculus; test: Inhibition of cyclin-dependent kinase substrate RB phosphorylation in nude BALB/c mouse PBMC at 75 to 100 mg/kg, po measured after 24 hrs by immunostaining and flow cytometric analysis; type: organism-based; set-up: dose 75-100 mg/kg, route oral; details: in vivo; outline: as §2
# [16] = molecular target: Serine/threonine-protein kinase PLK1 (Homo sapiens) (UniProt P53350); test: Inhibition of PLK1 assessed as residual enzyme activity at 10 uM
# [17] = molecular target: Dual specificity tyrosine-phosphorylation-regulated kinase 2 (Homo sapiens) (UniProt Q92630); test: Inhibition of DYRK2 assessed as residual enzyme activity at 10 uM
# [18] = test system: MCF7; test: Cell cycle arrest in human MCF7 cells assessed as reduction in cells at G1 phase at 1 to 10 umol/L after 24 hrs by propidium iodide staining based flow cytometric analysis; type: functional
# [19] = molecular target: Myosin light chain kinase, smooth muscle (Homo sapiens) (UniProt Q15746); test: Inhibition of Smooth muscle MLCK assessed as residual enzyme activity at 10 uM
# [20] = Plasma protein binding in mouse at 10 uM; type: ADME, cell-free; details: read-out: PPB (converted)
# Outline: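 Plasma protein binding in human and mouse plasma, test concentration 10 μM. Reported as percent bound, mean (range).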
# [21] = molecular target: Casein kinase I isoform alpha (Homo sapiens, UniProt P48729); test: Inhibition of CK1
# [22] = molecular target: Mitogen-activated protein kinase 1 (Homo sapiens, UniProt P28482); test: Inhibition of ERK2 at 0.1 uM
# [23] = molecular target: Calcium/calmodulin-dependent protein kinase kinase 2 (Homo sapiens, UniProt Q96RR4); test: Inhibition of CAMKKbeta
# [24] = molecular target: MAP/microtubule affinity-regulating kinase 3 (Homo sapiens) (UniProt P27448); test: Inhibition of MARK3 assessed as residual enzyme activity at 10 uM
# [25] = test system: Mus musculus; test: AUC (0 to infinity) in mouse at 10 mg/kg, iv; type: ADME, organism-based, Plasma; set-up: time infinity, dose 10 mg/kg, route intravenous; details: in vivo; outline: as §1
# [26] = test system: Mus musculus; test: Toxicity in nude BALB/c mouse assessed as adverse effect on weight at 5 mg/kg, ip bid for 14 days; type: organism-based; set-up: dose 5 mg/kg, route intraperitoneal; details: in vivo, 336 h
# Outline: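 Nude mice bearing MCF-7 tumors, randomized, given ip injections twice daily with vehicle or 5 or 10 mg/kg (10 or 20 mg/kg/day) for 14 days. Body weights were followed over the study; n=8–11 per group.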
# [27] = Volume of distribution at steady state in mouse at 10 mg/kg, iv; type: ADME, organism-based; set-up: dose 10 mg/kg, route intravenous; details: in vivo, read-out: Vdss
# [28] = molecular target: Homeodomain-interacting protein kinase 2 (Homo sapiens) (UniProt Q9H2X6); test: Inhibition of HIPK2 assessed as residual enzyme activity at 10 uM
# [29] = molecular target: 3-phosphoinositide-dependent protein kinase 1 (Homo sapiens) (UniProt O15530); test: Inhibition of PDK1 assessed as residual enzyme activity at 10 uM
# Calcium/calmodulin-dependent protein kinase kinase 2, sequence (Q96RR4 whole entry): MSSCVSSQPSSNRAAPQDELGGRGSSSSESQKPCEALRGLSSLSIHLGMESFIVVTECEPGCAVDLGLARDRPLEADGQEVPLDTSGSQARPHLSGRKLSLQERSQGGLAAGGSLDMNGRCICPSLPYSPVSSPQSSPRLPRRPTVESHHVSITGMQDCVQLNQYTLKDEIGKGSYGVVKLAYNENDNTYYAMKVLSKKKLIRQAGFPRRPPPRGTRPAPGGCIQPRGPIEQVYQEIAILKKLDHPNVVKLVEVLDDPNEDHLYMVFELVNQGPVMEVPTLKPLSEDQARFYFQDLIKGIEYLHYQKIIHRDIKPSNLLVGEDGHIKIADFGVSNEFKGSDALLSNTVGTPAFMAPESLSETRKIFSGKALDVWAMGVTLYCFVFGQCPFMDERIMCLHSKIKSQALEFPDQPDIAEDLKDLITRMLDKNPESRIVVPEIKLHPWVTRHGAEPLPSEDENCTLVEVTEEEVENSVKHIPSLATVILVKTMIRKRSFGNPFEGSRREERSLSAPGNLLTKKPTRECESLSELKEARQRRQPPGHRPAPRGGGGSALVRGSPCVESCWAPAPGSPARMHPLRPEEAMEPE
# Cyclin-T1/Cyclin-dependent-like kinase 5, sequence (Q00535 whole entry): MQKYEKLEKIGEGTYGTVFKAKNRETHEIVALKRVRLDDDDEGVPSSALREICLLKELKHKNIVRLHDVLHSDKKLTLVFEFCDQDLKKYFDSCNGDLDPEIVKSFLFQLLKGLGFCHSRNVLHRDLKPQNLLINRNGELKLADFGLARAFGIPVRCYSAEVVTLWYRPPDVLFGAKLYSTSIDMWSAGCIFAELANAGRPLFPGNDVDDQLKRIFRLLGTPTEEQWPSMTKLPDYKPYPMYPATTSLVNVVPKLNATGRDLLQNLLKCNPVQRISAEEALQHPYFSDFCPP
# Cyclin-T1/Cyclin-dependent-like kinase 5, sequence (O60563 whole entry): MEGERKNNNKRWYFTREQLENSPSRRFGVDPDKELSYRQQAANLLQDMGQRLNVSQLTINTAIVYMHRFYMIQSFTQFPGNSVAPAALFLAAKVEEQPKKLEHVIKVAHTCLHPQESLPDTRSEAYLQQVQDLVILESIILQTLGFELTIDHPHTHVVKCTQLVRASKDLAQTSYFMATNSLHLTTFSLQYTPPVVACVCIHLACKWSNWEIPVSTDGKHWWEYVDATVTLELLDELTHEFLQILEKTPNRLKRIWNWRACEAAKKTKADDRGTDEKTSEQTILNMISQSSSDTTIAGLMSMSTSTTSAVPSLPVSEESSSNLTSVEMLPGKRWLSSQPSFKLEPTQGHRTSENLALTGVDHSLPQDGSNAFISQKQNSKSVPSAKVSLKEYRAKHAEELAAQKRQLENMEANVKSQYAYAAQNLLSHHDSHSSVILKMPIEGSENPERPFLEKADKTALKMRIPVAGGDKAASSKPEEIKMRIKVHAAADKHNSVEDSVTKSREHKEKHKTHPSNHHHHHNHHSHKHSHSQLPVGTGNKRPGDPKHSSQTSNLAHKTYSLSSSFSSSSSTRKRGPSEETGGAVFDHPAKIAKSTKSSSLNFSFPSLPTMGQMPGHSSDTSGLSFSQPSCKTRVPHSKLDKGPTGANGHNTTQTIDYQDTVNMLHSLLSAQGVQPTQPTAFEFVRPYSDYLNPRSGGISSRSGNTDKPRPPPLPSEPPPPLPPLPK
# Myosin light chain kinase, smooth muscle (Homo sapiens), sequence (Q15746 whole entry): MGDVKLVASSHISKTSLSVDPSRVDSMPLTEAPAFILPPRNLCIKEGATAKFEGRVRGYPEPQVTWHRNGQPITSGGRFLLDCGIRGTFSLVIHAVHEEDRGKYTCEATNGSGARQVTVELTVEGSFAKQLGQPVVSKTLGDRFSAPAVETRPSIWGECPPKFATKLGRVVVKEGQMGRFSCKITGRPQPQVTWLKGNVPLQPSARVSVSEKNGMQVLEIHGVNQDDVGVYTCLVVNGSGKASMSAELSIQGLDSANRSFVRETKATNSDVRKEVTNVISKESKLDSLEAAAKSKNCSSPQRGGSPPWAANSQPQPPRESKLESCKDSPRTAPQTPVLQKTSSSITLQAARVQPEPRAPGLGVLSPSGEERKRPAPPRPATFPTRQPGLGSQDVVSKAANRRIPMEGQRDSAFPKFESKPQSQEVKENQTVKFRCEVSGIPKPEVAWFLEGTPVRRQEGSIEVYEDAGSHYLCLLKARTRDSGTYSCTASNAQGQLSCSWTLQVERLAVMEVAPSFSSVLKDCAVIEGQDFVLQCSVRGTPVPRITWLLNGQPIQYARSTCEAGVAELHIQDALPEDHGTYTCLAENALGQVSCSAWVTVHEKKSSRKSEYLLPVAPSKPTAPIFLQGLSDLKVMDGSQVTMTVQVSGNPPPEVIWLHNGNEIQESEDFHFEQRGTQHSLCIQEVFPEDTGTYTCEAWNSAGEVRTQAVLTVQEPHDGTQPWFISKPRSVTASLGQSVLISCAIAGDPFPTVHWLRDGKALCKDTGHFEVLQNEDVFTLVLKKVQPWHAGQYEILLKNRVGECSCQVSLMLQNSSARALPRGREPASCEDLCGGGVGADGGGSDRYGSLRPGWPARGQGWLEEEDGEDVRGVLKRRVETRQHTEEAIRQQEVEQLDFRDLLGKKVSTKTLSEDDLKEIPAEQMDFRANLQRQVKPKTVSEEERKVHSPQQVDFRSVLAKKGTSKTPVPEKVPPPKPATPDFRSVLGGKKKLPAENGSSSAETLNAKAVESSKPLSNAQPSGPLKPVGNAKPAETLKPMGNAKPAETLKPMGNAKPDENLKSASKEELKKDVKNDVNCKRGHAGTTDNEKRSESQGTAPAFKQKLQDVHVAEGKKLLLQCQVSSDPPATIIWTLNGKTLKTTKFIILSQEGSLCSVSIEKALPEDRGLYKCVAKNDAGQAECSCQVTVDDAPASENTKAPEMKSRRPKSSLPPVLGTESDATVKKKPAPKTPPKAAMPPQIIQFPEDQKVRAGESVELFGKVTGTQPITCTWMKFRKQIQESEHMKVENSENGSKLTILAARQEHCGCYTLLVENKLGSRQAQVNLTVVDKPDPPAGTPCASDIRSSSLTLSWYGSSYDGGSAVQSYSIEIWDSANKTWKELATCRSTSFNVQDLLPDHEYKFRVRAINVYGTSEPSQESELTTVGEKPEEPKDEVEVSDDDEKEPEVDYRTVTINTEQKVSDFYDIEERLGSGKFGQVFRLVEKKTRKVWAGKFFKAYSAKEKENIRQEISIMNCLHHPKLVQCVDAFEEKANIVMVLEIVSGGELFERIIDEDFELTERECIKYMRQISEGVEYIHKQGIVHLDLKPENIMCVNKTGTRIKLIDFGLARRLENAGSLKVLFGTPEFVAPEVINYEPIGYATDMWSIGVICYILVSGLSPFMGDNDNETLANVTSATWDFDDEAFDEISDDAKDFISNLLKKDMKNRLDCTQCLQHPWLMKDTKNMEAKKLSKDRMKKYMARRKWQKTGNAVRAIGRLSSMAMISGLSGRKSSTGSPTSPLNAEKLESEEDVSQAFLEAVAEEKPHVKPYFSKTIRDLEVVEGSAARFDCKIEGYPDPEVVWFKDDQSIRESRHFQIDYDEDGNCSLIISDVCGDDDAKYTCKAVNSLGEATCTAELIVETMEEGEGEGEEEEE
# MAP/microtubule affinity-regulating kinase 3 (Homo sapiens), sequence (P27448 whole entry, looked up): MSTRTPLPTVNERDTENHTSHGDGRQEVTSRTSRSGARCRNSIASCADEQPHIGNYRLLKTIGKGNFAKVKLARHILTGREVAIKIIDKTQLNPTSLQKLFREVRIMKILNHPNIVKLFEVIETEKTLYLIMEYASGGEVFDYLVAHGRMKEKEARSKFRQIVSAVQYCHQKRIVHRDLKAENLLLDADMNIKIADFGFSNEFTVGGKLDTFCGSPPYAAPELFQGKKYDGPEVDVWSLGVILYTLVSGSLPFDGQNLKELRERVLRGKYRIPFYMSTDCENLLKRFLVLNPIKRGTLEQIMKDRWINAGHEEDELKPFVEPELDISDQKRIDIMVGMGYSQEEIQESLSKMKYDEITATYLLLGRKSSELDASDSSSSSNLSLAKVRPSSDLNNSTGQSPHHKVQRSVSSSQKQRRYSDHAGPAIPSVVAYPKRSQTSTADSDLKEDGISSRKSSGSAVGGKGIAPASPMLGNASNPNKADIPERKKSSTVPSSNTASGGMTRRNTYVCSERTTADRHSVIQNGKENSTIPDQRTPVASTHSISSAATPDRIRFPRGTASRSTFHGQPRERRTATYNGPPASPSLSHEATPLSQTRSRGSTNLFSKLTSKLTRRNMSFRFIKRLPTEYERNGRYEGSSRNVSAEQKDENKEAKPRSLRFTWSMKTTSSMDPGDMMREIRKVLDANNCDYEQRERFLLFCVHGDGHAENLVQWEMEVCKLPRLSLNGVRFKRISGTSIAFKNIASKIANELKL
# Mitogen-activated protein kinase 15 (Homo sapiens), sequence (Q8TD08 whole entry): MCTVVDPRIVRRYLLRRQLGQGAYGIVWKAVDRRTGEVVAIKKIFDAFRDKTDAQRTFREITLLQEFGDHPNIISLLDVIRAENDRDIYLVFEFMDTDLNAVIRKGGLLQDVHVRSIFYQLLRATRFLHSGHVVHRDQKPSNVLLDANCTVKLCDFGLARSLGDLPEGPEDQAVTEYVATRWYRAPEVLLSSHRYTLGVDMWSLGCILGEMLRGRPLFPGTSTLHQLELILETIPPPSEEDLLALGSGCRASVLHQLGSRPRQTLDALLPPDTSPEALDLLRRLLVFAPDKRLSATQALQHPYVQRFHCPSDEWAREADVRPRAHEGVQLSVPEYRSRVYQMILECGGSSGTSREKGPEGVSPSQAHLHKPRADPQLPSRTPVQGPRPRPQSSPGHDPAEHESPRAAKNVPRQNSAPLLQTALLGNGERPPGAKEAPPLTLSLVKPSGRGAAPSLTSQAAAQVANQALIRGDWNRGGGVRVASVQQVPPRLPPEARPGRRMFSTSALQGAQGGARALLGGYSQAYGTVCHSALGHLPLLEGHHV
# Mitogen-activated protein kinase 15, sequence (Q8TD08 whole entry): as above
smiles,measurement,setting,value
CC(C)c1cnn2c(NCc3ccccc3)cc(N[C@@H](CO)[C@H](O)CO)nc12,IC50,[1],35.5 µM
same,Activity,[2],26%
same,IC50,[3],3.73 µM
same,bioavailability,[4],73%
same,Activity,[5],96%
same,inhibition,[6],inactive
same,IC50,[7],0.03 µM
same,inhibition in vivo at 25 mg/kg,[8],25%
same,Activity,[9],98%
same,inhibition,[10],inactive
same,GI50,[11],0.3 µM
same,Activity,[12],101%
same,IC50,[13],0.33 µM
same,inhibition,[14],inactive
same,inhibition (INH),[15],Not Active
same,Activity,[16],68%
same,Activity,[17],75%
same,Activity,[18],Active
same,Activity,[19],101%
same,fraction unbound at 10 µM,[20],0.117
same,IC50,[21],1.04 µM
same,inhibition,[22],< 50%
same,IC50,[23],2.45 µM
same,Activity,[24],82%
same,AUC,[25],36400 ng·h/mL
same,Activity,[26],Non-toxic
same,Vd,[27],0.754 L/kg
same,Activity,[28],73%
same,Activity,[29],84%
